The source made the active and inactive calls. No cut-off for these calls is given here.
Assays:
[1] = test system: Staphylococcus aureus; test: Antimicrobial activity against Staphylococcus aureus ATCC 25923; type: functional
Summary of the method: (§1)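 Compound stocks were 20.000 µg/mL in hexane. DMSO diluted 1:10 served as the solvent control, and ampicillin was the reference drug.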

[2] = test system: Yersinia pseudotuberculosis; test: Antimicrobial activity against Yersinia pseudotuberculosis ATCC 911; type: functional
Summary of the method: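 Compounds were dissolved in […] as 20.000 µg/mL stocks. Ampicillin (10 µg) was the reference antibacterial, and DMSO diluted 1:10 was the solvent control.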

[3] = test system: Mycolicibacterium smegmatis; test: Antimicrobial activity against Mycobacterium smegmatis ATCC 607; type: functional
[4] = test system: Enterococcus faecalis; test: Antimicrobial activity against Enterococcus faecalis ATCC 29212; type: functional; summary of the method: as §1
[5] = test system: Candida albicans; test: Antimicrobial activity against Candida albicans ATCC 60193; type: functional
[6] = test system: Pseudomonas aeruginosa; test: Antimicrobial activity against Pseudomonas aeruginosa ATCC 43288; type: functional; summary of the method: as §1
[7] = test system: Saccharomyces cerevisiae; test: Antimicrobial activity against Saccharomyces cerevisiae RSKK 251; type: functional
[8] = test system: Bacillus cereus; test: Antimicrobial activity against Bacillus cereus 702 Roma; type: functional; summary of the method: as §1
[9] = molecular target: Urease (Canavalia ensiformis) (UniProt P07374); test: Inhibition of jack bean urease using urea as substrate assessed as ammonia production at 250 ug/ml after 15 mins relative to control
Summary of the method: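 Jack bean urease in pH 8.2 buffer (100 mM urea, 0.01 M K2HPO4, 1 mM EDTA, 0.01 M LiCl) was incubated with compound for 15 min at room temperature. Ammonia was measured by the indophenol method (phenol/nitroprusside, then NaOH/NaOCl) at A625 after 20 min. Inhibition % = 100 − (OD test/OD control)×100. […] Thiourea was the standard.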

[10] = test system: Bacillus cereus; test: Inhibition of Bacillus cereus metallo beta-lactamase assessed as nitrocefin substrate hydrolysis at 1 mM after 20 mins
Summary of the method: (§2)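 Commercial B. cereus metallo-β-lactamase (1.5 µM solution) was combined with nitrocefin (150 µM solution) and compound in 25 mM PIPES pH 7.0 containing 100 µM ZnSO4. A486 was read continuously for 20 min at 37 °C. Residual activity was taken relative to the no-inhibitor control, in triplicate. Screening used 1 mM final; IC50 came from a concentration series. HgCl2 was the positive control.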

[11] = Inhibition of Bacillus cereus metallo beta-lactamase assessed as nitrocefin substrate hydrolysis after 20 mins; summary of the method: as §2

Urease (Canavalia ensiformis), sequence (P07374 whole entry, looked up): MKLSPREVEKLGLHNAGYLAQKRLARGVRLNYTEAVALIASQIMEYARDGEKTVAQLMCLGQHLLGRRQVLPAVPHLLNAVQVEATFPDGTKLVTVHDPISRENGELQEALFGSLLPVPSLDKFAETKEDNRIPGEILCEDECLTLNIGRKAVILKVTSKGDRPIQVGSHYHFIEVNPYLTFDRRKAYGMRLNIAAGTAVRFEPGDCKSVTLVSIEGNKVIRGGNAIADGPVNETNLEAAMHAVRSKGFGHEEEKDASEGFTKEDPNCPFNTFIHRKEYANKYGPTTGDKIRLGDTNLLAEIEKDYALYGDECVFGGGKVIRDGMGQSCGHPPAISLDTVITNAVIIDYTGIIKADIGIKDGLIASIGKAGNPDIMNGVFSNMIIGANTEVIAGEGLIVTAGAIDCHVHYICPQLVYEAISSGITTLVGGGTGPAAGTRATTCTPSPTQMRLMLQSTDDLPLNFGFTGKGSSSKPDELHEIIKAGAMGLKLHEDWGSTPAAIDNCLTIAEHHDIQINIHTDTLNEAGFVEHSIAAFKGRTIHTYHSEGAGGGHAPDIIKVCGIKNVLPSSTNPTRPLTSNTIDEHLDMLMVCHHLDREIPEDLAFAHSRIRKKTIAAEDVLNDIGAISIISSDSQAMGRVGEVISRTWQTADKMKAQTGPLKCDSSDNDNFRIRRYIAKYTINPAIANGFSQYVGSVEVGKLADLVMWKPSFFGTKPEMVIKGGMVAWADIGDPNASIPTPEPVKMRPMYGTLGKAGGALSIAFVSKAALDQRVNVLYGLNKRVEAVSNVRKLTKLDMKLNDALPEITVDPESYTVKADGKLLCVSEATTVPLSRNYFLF

Molecule | inhibition zone (IZ) [1] | inhibition zone (IZ) [2] | inhibition zone (IZ) [3] | inhibition zone (IZ) [4] | inhibition zone (IZ) [5] | inhibition zone (IZ) [6] | inhibition zone (IZ) [7] | inhibition zone (IZ) [8] | inhibition [9] | inhibition [10] | IC50 [11]
O=S(=O)(Cl)c1ccc(/N=c2/sc(-c3ccc(Cl)cc3)cn2Cc2ccccc2)cc1 | 16 mm | inactive | 10 mm | 18 mm | 10 mm | inactive | 20 mm | 6 mm |  |  | 
CC(=O)OCC1=C(C(=O)O)N2C(=O)[C@@H](NS(=O)(=O)c3ccc([N+](=O)[O-])cc3)[C@H]2SC1 | 23 mm | inactive | inactive | 6 mm | inactive |  | inactive | 8 mm | 28% | 18% | 
CC(=O)OCC1=C(C(=O)O)N2C(=O)[C@@H](NS(=O)(=O)c3ccc(NC(=O)NCc4ccccc4)cc3)[C@H]2SC1 | 18 mm | 10 mm | 14 mm | 10 mm | 10 mm | 8 mm | 10 mm | 10 mm |  |  | 
CC(=O)OCC1=C(C(=O)O)N2C(=O)[C@@H](NS(=O)(=O)c3ccc(/N=c4/sc(-c5ccc(Cl)cc5)cn4-c4ccccc4)cc3)[C@H]2SC1 | inactive | 6 mm | 16 mm | inactive | 10 mm | 6 mm | 14 mm | 8 mm | 15% |  | 
O=S(=O)(Cl)c1ccc(NC(=S)Nc2ccccc2)cc1 | 6 mm | inactive | inactive | inactive | 8 mm | inactive | 15 mm | inactive | 21% |  | 
CN[C@@H]1[C@H](O[C@H]2[C@H](O[C@H]3[C@H](O)[C@@H](O)[C@H](N=C(N)N)[C@@H](O)[C@@H]3N=C(N)N)O[C@@H](C)[C@]2(O)C=O)O[C@@H](CO)[C@H](O)[C@H]1O [STREPTOMYCIN] |  |  | 35 mm |  |  |  |  |  |  |  | 
CC(=O)OCC1=C(C(=O)O)N2C(=O)[C@@H](NS(=O)(=O)c3ccc(NC(=S)NCc4ccccc4)cc3)[C@H]2SC1 | 15 mm | 8 mm | 16 mm | 10 mm | 8 mm | 6 mm | 10 mm | 8 mm |  |  | 
CC(=O)OCC1=C(C(=O)O)N2C(=O)[C@@H](NS(=O)(=O)c3ccc(N)cc3)[C@H]2SC1 | 20 mm | 12 mm | 12 mm | 16 mm | 14 mm | 30 mm | 20 mm | 18 mm | 1% |  | 
O=C1CN(Cc2ccccc2)/C(=N\c2ccc(S(=O)(=O)Cl)cc2)S1 | 18 mm | inactive | 12 mm | 10 mm | 10 mm | inactive | 18 mm | 10 mm |  |  | 
CC(=O)OCC1=C(C(=O)O)N2C(=O)[C@@H](NS(=O)(=O)c3ccc(NC(=O)Nc4ccccc4)cc3)[C@H]2SC1 | 15 mm | 8 mm | 10 mm | 8 mm | 8 mm | 6 mm | 8 mm | 10 mm |  |  | 
O=C(Cl)CN1CCN(c2ccc([N+](=O)[O-])cc2F)CC1 | 15 mm | inactive | inactive | 8 mm | 15 mm | inactive | 30 mm | 8 mm | 25% |  | 
O=S(=O)(Cl)c1ccc(NC(=S)NCc2ccccc2)cc1 | 30 mm | 25 mm | 17 mm | 16 mm | 8 mm | 20 mm | 8 mm | 18 mm |  |  | 
CC(=O)OCC1=C(C(=O)O)N2C(=O)[C@@H](NS(=O)(=O)c3ccc(/N=C4/SC(=O)CN4Cc4ccccc4)cc3)[C@H]2SC1 | 22 mm | 8 mm | 16 mm | 10 mm | 10 mm | 8 mm | 18 mm | 8 mm |  |  | 
Nc1ccc(S(=O)(=O)Cl)cc1 | 18 mm | 12 mm | 10 mm | 12 mm | 13 mm | 28 mm | 20 mm | 15 mm |  |  | 
CC(=O)OCC1=C(C(=O)O)N2C(=O)[C@@H](NS(=O)(=O)c3ccc(NC(=S)Nc4ccccc4)cc3)[C@H]2SC1 | 18 mm | 10 mm | 18 mm | 10 mm | 14 mm | 8 mm | 22 mm | 12 mm |  |  | 
MERCURIC CHLORIDE [listing 1 of 2 here] |  |  |  |  |  |  |  |  |  | 76% | 
O=S(=O)(Cl)c1ccc(/N=c2/oc(-c3ccc(Cl)cc3)cn2Cc2ccccc2)cc1 | 18 mm | inactive | 12 mm | 8 mm | 8 mm | inactive | 10 mm | 6 mm | 21% |  | 
O=C(NCc1ccccc1)Nc1ccc(S(=O)(=O)Cl)cc1 | 30 mm | 25 mm | 15 mm | 16 mm | 18 mm | 20 mm | 20 mm | 18 mm | 23% |  | 
MERCURIC CHLORIDE [listing 2 of 2 here] |  |  |  |  |  |  |  |  |  |  | 93 µM
O=S(=O)(Cl)c1ccc(/N=c2/sc(-c3ccc(Cl)cc3)cn2-c2ccccc2)cc1 | 18 mm | inactive | 12 mm | 8 mm | 10 mm | inactive | 22 mm | 8 mm | 3% |  | 

Reference: ChEMBL document CHEMBL2434823, “Design, synthesis and biological activities of some 7-aminocephalosporanic acid derivatives” (Eur J Med Chem, 2013)
